Source: PubChem BioAssay (several laboratories)
XBP1 UPR activ – activators of adaptive arm of unfolded protein response (XBP1); activation, % at 20 µM; hit rate 0.33% among 330,000; CHO-XBP1 luciferase reporter, IRE1-XBP1 UPR activation, luminescence; percent of tunicamycin response, DMSO as zero;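 active means versus positive control, 20 µM dose yields 30% or more activation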
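Material: IRE1-XBP1 luciferase reporter CHO line / Quantity: one thousand reporter cells per well / Buffer or medium: F12 with 10% serum / Compound: 20 µM single concentration, DMSO 1% / Times: 6 h treatment, 37 °C / Detection: Steady-Glo luciferase glow luminescence, 10 min after reagent addition / Benchmarks: tunicamycin high, DMSO low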
A1 inh – inhibitors of the anti-apoptotic protein A1, read as caspase activation; MEF A1-2A-BIM cells, Caspase-Glo 3/7 luminescence, 3 h; percent of clofoctol response, vehicle zero; caspase activation, % (no concentration beside the values); hit rate 0.066% among 330,000;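 active means over half of replicate activation scores above 10%, or exactly half above 10 with the replicate mean above 10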
CHOP UPR activ – activators of apoptotic arm of unfolded protein response (CHOP). CHO-CHOP luciferase reporter, UPR activation, luminescence; percent of tunicamycin response over DMSO baseline. activation, % at 10 µM. hit rate 0.34% among 330,000;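 active means at 10 µM dose, activation of 40% or more, normalized to positive control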
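Evaluation: % reporter activation, DMSO baseline versus tunicamycin full activation; System: CHO-CHOP luciferase reporter cell line; Input: 500 cells/well; Incubation: 6 h compound treatment, 37 °C; Measured by: Steady-Glo luciferase luminescence; Dosing: one dose, 10 µM in 0.5% DMSO; Buffer or medium: F12 medium, 10% FBS; Benchmarks: positive tunicamycin 10 µg/mL, negative DMSO alone.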
CHOP inh – blocks CHOP induction under ER stress. hit rate 3.8% among 220,000. inhibition, % at 10 µM. AID 2732. CHO-K1 CHOP-promoter luciferase, tunicamycin-induced, 15-18 h;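 active means compounds that reduced the stress-induced luciferase reporter signal by more than about 70% of percent inhibition, limit read from the data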
CHOP UPR conf – apoptotic UPR (CHOP) activation, confirmed | shares compounds with CHOP UPR activ | CHO-CHOP cells, CHOP-luciferase reporter luminescence; percent of tunicamycin response, DMSO as zero | activation, % at 10 µM | hit rate 64% among 1,000 | AID 463112; in the data active means activation above about 33%
Numbers stand for hits; – = inactive; ? = inconclusive; · = no result given. This excerpt belongs to a sample that is enriched for hits.

SMILES	XBP1 UPR activ	A1 inh	CHOP UPR activ	CHOP inh	CHOP UPR conf
CCOC(=O)C1CCN(Cc2ccc(O)c3ncccc23)CC1	–	–	235	·	142
CC(=O)c1ccc(NC(=O)COC(=O)c2ccccc2N=Nc2ccc(N(C)C)cc2)cc1	–	–	44	–	55
O=[N+]([O-])c1ccc2nc(Cl)nc(-c3ccccc3)c2c1	–	–	106	·	87
CCCN1C/C(=C/c2ccc3c(c2)OCO3)C(=O)/C(=C/c2ccc3c(c2)OCO3)C1	–	–	55	97	115
CCc1ccc(OCC(=O)NC(=S)Nc2ccc(F)cc2)c(Br)c1	–	–	–	–	·
O=C(CNC(=O)c1ccco1)NCC(=O)OCc1cccc(Cl)c1	–	–	–	–	·
O=C(COC(=O)c1cc(=O)[nH]c2ccc(Br)cc12)c1ccccc1	–	–	–	–	·
O=c1[nH]c2cc3c(cc2cc1C(c1nnnn1Cc1ccccc1)N1CCCc2ccccc21)OCO3 (configuration not stated)	–	–	265	–	–
COc1ccccc1N1CCN(/N=C/c2ccc(O)c(O)c2)CC1	–	–	184	–	101
CCc1nc2sc3ccccc3c(=O)c2c(=O)n1CCOC	–	–	–	–	·
O=C(N/N=C/c1ccc(Cl)c([N+](=O)[O-])c1)c1cc(-c2ccc3c4c(cccc24)CC3)n[nH]1	–	–	43	77	–
CCOc1ncccc1C(=O)OCC(=O)Nc1ccc(Cl)cn1	–	–	–	·	·
CN=c1scc(-c2ccco2)n1/N=C/c1ccc(O)c(O)c1	–	·	52	–	70
Cc1nn(-c2ccccc2)c(C)c1-c1ccccc1O	–	–	–	·	·
COC(=O)c1ccc(C(=O)OC)c(NC(=O)CSc2cccc[n+]2[O-])c1	–	–	87	–	122
O=C(NC(=S)Nc1cccc(Cl)c1N1CCCCC1)c1cccs1	–	–	–	–	·
Cc1ccc(CS(=O)(=O)c2ncc(Cl)c(C(=O)Nc3nnc(C(C)C)s3)n2)cc1	–	–	91.5	·	38.1
O=C1C(Cl)=C(NC(=O)c2ccccc2)C(=O)C(Cl)=C1NC(=O)c1ccccc1	–	–	86.0	·	50.4
CCS(=O)(=O)N1CCC(C(=O)NCCCN2CCCC2)CC1	–	–	–	–	·
CC1CCCCC1NC(=O)NC(=O)CCl (configuration not stated)	–	–	42	–	–
C#CCOCCOCCOCCNc1nc(N2CCOCC2)nc(N2CCN(C(=O)[C@H](CC(N)=O)n3cc(C(N)[C@@H](C)CC)nn3)CC2)n1 (some centres not stated)	–	–	–	·	·
COCc1cc([C@@H]2C[C@H]3CN(c4ccccc4)C(=O)[C@]34CCCN24)ccc1OC	–	–	–	–	·
O=C(N/N=C/c1ccc(O)c(O)c1)NC12CC3CC(CC(C3)C1)C2	42	–	145	·	157
O=C(O)Cc1ccc(NS(=O)(=O)c2c(Cl)cccc2Cl)cc1	–	–	–	–	·
O=C(N/N=C(\c1ccccc1)c1cccnc1)c1cccc(F)c1	–	–	51	·	91
SMILES	XBP1 UPR activ	A1 inh	CHOP UPR activ	CHOP inh	CHOP UPR conf
COc1ccc(-c2cc(C(F)(F)F)nc(S(=O)(=O)CCCC(=O)Nc3cccc(O)c3)n2)cc1OC	–	·	55.4	–	–
O=C(c1ccccc1F)N1CCN(c2ccc([N+](=O)[O-])c(NCc3cccnc3)c2)CC1	–	–	–	–	·
COc1cccc2sc(Nc3nc(-c4ccccn4)cs3)nc12	–	–	624	·	425
CNC[C@@H](CC1CCCCC1)NC[C@H](CC(C)C)NCCc1cccc(C(F)(F)F)c1	–	–	83.4	·	33.2
CN1CCN(C(=O)CCN2C(=O)/C(=C\c3ccccc3F)SC2=S)CC1	–	–	–	·	·
COc1ccc(OC)c(-n2c(C)nc3cc(C(=O)O)ccc32)c1	–	–	–	–	·
c1ccc(-c2nnc3ccc(N4CCCC4)nn23)cc1	–	–	–	–	·
Oc1ccc(-c2csc(Nc3cccc4ccccc34)n2)cc1O	–	–	131	·	142
N#C/C(C(=O)N1CCOCC1)=c1/s/c(=C\c2ccccn2)c(=O)n1-c1ccccc1	–	–	–	–	·
COc1ccc(C(=O)/C=C2/C(=O)Nc3ccccc32)c(OC)c1	–	–	109	·	114
O=C(NC1CCCC1)C(c1ccc(Cl)cc1)N(Cc1ccc(F)cc1)C(=O)CCl (configuration not stated)	–	–	113	–	88
COc1ccc(NC(=O)Cc2c(O)c3ccccc3[nH]c2=O)cc1	–	–	–	–	·
COc1cc(OC)cc(C(=O)NCC(=O)OCC(=O)Nc2ncc(Cl)cc2Cl)c1	–	–	–	–	·
Cc1ccc(S(=O)(=O)Nc2cccc3cccnc23)cc1	–	–	621	–	326
COC(=O)c1c(NC(=O)c2ccc([N+](=O)[O-])o2)sc2c1CCN(C(C)C)C2	–	–	71	·	56
NS(=O)(=O)c1ccc(CCNC(=O)CSCc2ccccc2)cc1	–	–	–	–	·
COc1ccc2c(c1)CCc1c(C(=O)Nc3cc(C)n(Cc4ccc(Cl)cc4)n3)noc1-2	141.5	?	107.3	93.2	121.5
Cc1ccnc(Nc2nc(-c3ccc(O)c(O)c3)cs2)c1	–	–	76	·	181
Cc1ccnc(Nc2nc(-c3ccc(O)cc3)cs2)c1	–	–	–	·	·
COc1ccccc1OCCN1CSC(=S)N(C)C1	–	–	82	–	–
O=C(Nc1ccccc1)c1ccc(CN2CCc3ccccc3C2)cc1	–	–	–	–	·
Cc1cc(C)n(-c2nc(NCCO)c3c4c(sc3n2)CCCC4)n1	–	–	–	–	·
O=C1C=C(N2CCOCC2)c2ccccc2C1=O	–	–	41.4	·	–
CC1=C(C)C(=O)C(N2CCOCC2)=CC1=O	·	·	·	–	·
CCCCCCCCOc1ccc(C2OC34CCCCC3C(C#N)(C#N)C2(C#N)C(=N)O4)cc1 (configuration not stated)	–	–	45	–	–
SMILES	XBP1 UPR activ	A1 inh	CHOP UPR activ	CHOP inh	CHOP UPR conf
S=C(Nc1ccccc1)Nc1nccs1	–	–	104	–	60
COc1ccc(CCN/C=C2/CC(=O)NC2=O)cc1OC	–	–	–	–	·
Cn1c2ccccc2c(=O)c2c(=O)n(-c3ccccc3)c(-c3ccc(C(C)(C)C)cc3)nc21	–	–	58.9	–	–
N=C1/C(=C\c2ccc(-c3cc(Cl)cc(Cl)c3)o2)C(=O)N=C2SC=C(c3ccccc3)N12	–	–	–	–	·
NC(=O)NC(CC(=O)NCCc1ccccn1)c1ccccc1Cl (configuration not stated)	–	–	–	·	·
COc1ccc2c(C(=O)CCl)c[nH]c2c1	–	–	238	–	205
Cc1ccc(C)c(N2CCN(C(=O)CCCOc3cc(=O)n(C)c4ccccc34)CC2)c1	–	–	–	–	·
